Source: ChEMBL document CHEMBL1681687, “Discovery of muscarinic acetylcholine receptor antagonist and beta 2 adrenoceptor agonist (MABA) dual pharmacology molecules” (Bioorg Med Chem Lett, 2011)
pEC50, pKi: −log10 of the molar value.

Key:
[1] = molecular target: Muscarinic acetylcholine receptor M3 (Homo sapiens, UniProt P20309); assay: Displacement of [3H]-N-methyl-scopolamine from human muscarinic M3 receptor after 6 hrs by cell based assay
Procedure, shortened: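 Human M3 receptor-expressing cell membranes incubated up to 6 h at 37 °C with 1 nM [3H]N-methyl-scopolamine and serial dilutions of compound. Buffer 10 mM Hepes, 100 mM NaCl, 10 mM MgCl2, pH 7.4 at 37 °C. IC50 from displacement converted to Ki by Cheng–Prusoff.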

[2] = molecular target: T1, Beta-2 adrenergic receptor (Homo sapiens, UniProt P07550); assay: Displacement of [3H]-dihydroalprenolol from human beta2-adrenoceptor expressed in HEK cells after 4 hrs; format: cell-based, HEK293
T1 sequence (P07550 whole entry): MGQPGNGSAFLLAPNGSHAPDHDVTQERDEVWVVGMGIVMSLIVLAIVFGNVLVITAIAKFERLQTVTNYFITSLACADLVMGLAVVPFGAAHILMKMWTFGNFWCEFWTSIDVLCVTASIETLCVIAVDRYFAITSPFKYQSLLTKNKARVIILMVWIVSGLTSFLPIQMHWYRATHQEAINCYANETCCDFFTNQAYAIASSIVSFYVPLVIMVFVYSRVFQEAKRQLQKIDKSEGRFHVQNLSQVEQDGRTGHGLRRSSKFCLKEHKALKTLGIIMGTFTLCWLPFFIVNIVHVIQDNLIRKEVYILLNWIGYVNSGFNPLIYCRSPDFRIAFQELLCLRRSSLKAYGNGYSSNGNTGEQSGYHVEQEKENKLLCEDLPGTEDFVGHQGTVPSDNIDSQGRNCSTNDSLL

[3] = molecular target: T1, Beta-2 adrenergic receptor; assay: Agonist activity at human beta2-adrenoceptor expressed in HEK cells assessed as increase of cAMP level after 10 mins by radioimmunoassay; format: functional, cell-based, HEK293

Sequence of Muscarinic acetylcholine receptor M3 (P20309 whole entry): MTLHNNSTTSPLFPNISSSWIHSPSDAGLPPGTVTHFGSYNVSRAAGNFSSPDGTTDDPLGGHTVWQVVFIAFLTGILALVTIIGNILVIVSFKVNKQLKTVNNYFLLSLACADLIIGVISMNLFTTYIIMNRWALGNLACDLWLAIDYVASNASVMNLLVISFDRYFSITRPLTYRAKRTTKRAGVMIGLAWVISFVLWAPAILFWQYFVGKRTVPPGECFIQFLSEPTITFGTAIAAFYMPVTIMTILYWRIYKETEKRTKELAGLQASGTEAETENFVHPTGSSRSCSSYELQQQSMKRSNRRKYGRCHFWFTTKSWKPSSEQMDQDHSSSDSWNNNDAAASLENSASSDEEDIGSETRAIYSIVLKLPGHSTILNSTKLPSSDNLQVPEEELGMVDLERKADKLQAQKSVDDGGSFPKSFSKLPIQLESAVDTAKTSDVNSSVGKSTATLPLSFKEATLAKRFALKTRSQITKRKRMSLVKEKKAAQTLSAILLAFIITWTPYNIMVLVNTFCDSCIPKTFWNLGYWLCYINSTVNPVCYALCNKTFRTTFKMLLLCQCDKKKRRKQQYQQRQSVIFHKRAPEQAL

**Q.** `CCCCCCCN1CCC(OC(=O)Nc2ccccc2-c2ccccc2)CC1` was tested. Which pKi [1] did it give?
**A.** 8.29

**Q.** With `O=C(Nc1ccccc1-c1ccccc1)OC1CCN(CCCCCCCCNC[C@H](O)c2ccc(O)c3[nH]c(=O)ccc23)CC1` as the compound, how does the pKi [2] read?
**A.** 8.47

**Q.** What about the pKi [1] of the same compound?
**A.** 9.49

**Q.** And the pEC50 [3]?
**A.** 9.49

**Q.** `NCCCN1CCC(OC(=O)Nc2ccccc2-c2ccccc2)CC1` was tested. Which pKi [1] did it give?
**A.** 7.17

**Q.** `CCCCCN1CCC(OC(=O)Nc2ccccc2-c2ccccc2)CC1` was tested. Which pKi [1] did it give?
**A.** 7.85

**Q.** `NCCCCN1CCC(OC(=O)Nc2ccccc2-c2ccccc2)CC1` was tested. Which pKi [1] did it give?
**A.** 7.08

**Q.** With `NCCCCCCCCCCN1CCC(OC(=O)Nc2ccccc2-c2ccccc2)CC1` as the compound, how does the pKi [1] read?
**A.** 8.80

**Q.** Which results are given for `O=CNc1cc([C@@H](O)CNCCCCCCCCCN2CCC(OC(=O)Nc3ccccc3-c3ccccc3)CC2)ccc1O`?
**A.** pKi [2]: 7.68; pKi [1]: 9.85; pEC50 [3]: 8.59

**Q.** How did the pKi [1] turn out when `CCCCCCCCCN1CCC(OC(=O)Nc2ccccc2-c2ccccc2)CC1` was run?
**A.** 8.02

**Q.** `CCCCCCCCCCN1CCC(OC(=O)Nc2ccccc2-c2ccccc2)CC1` was tested. Which pKi [1] did it give?
**A.** 7.60

**Q.** `NCCN1CCC(OC(=O)Nc2ccccc2-c2ccccc2)CC1` was tested. Which pKi [1] did it give?
**A.** 7.30

**Q.** How did the pKi [2] turn out when `O=C(Nc1ccccc1-c1ccccc1)OC1CCN(CCCNC[C@H](O)c2ccc(O)c3[nH]c(=O)ccc23)CC1` was run?
**A.** 7.72

**Q.** What about the pKi [1] of the same compound?
**A.** 7.55

**Q.** What about the pEC50 [3] of the same compound?
**A.** 8.89

**Q.** How did the pKi [2] turn out when `O=C(Nc1ccccc1-c1ccccc1)OC1CCN(CCCCCCCNC[C@H](O)c2ccc(O)c3[nH]c(=O)ccc23)CC1` was run?
**A.** 8.00

**Q.** What about the pKi [1] of the same compound?
**A.** 9.13

**Q.** And the pEC50 [3]?
**A.** 8.96

**Q.** `NCCCCCCCCN1CCC(OC(=O)Nc2ccccc2-c2ccccc2)CC1` was tested. Which pKi [1] did it give?
**A.** 8.74

**Q.** How did the pKi [1] turn out when `CCCCN1CCC(OC(=O)Nc2ccccc2-c2ccccc2)CC1` was run?
**A.** 7.77

**Q.** `O=C(Nc1ccccc1-c1ccccc1)OC1CCNCC1` was tested. Which pKi [1] did it give?
**A.** 7.34

**Q.** `CCCCCCN1CCC(OC(=O)Nc2ccccc2-c2ccccc2)CC1` was tested. Which pKi [1] did it give?
**A.** 8.32

**Q.** How did the pKi [1] turn out when `NCCCCCCCCCN1CCC(OC(=O)Nc2ccccc2-c2ccccc2)CC1` was run?
**A.** 9.12

**Q.** With `O=C(Nc1ccccc1-c1ccccc1)OC1CCN(CCCCCCCCCNC[C@H](O)c2ccc(O)c(CO)c2)CC1` as the compound, how does the pKi [2] read?
**A.** 7.21

**Q.** What about the pKi [1] of the same compound?
**A.** 9.85

**Q.** What about the pEC50 [3] of the same compound?
**A.** 7.85

**Q.** How did the pKi [2] turn out when `O=C(Nc1ccccc1-c1ccccc1)O[C@H]1C[N+]2(CCCCCCCCCNCC(O)c3ccc(O)c4[nH]c(=O)ccc34)CCC1CC2` (stereo not given in full) was run?
**A.** 6.91

**Q.** What about the pKi [1] of the same compound?
**A.** 6.85

**Q.** And the pEC50 [3]?
**A.** 8.05

**Q.** With `NCCCCCN1CCC(OC(=O)Nc2ccccc2-c2ccccc2)CC1` as the compound, how does the pKi [1] read?
**A.** 7.01

**Q.** `NCCCCCCCCCCCCN1CCC(OC(=O)Nc2ccccc2-c2ccccc2)CC1` was tested. Which pKi [1] did it give?
**A.** 8.59

**Q.** `CCCCCCCCN1CCC(OC(=O)Nc2ccccc2-c2ccccc2)CC1` was tested. Which pKi [1] did it give?
**A.** 8.15

**Q.** How did the pKi [1] turn out when `CCCCCCCCCCCN1CCC(OC(=O)Nc2ccccc2-c2ccccc2)CC1` was run?
**A.** 7.32

**Q.** How did the pKi [1] turn out when `CCCN1CCC(OC(=O)Nc2ccccc2-c2ccccc2)CC1` was run?
**A.** 7.11

**Q.** With `NC(=O)C(c1ccccc1)(c1ccccc1)[C@@H]1CCN(CCCCCCCCCNCC(O)c2ccc(O)c3[nH]c(=O)ccc23)C1` (stereo not given in full) as the compound, how does the pKi [2] read?
**A.** 7.22

**Q.** And the pKi [1]?
**A.** 7.49

**Q.** What about the pEC50 [3] of the same compound?
**A.** 8.48

**Q.** `C[N+]1(CCCCCCCCCNC[C@H](O)c2ccc(O)c3[nH]c(=O)ccc23)[C@@H]2C[C@H](OC(=O)C(O)(c3cccs3)c3cccs3)C[C@@H]1[C@H]1O[C@H]12` (stereo not given in full) was tested. Which pKi [2] did it give?
**A.** 7.44

**Q.** And the pKi [1]?
**A.** 8.34

**Q.** What about the pEC50 [3] of the same compound?
**A.** 9.05

**Q.** `O=C(Nc1ccccc1-c1ccccc1)NC1CCN(CCCCCCCCCNCC(O)c2ccc(O)c3[nH]c(=O)ccc23)CC1` (stereo not given) was tested. Which pKi [2] did it give?
**A.** 6.94

**Q.** And the pKi [1]?
**A.** 8.12

**Q.** What about the pEC50 [3] of the same compound?
**A.** 8.08

**Q.** With `CN1CCC(OC(=O)Nc2ccccc2-c2ccccc2)CC1` as the compound, how does the pKi [1] read?
**A.** 7.66

**Q.** With `NCCCCCCCN1CCC(OC(=O)Nc2ccccc2-c2ccccc2)CC1` as the compound, how does the pKi [1] read?
**A.** 9.28

**Q.** With `NCCCCCCCCCCCN1CCC(OC(=O)Nc2ccccc2-c2ccccc2)CC1` as the compound, how does the pKi [1] read?
**A.** 8.60

**Q.** With `NCCCCCCN1CCC(OC(=O)Nc2ccccc2-c2ccccc2)CC1` as the compound, how does the pKi [1] read?
**A.** 7.72

**Q.** With `CCN1CCC(OC(=O)Nc2ccccc2-c2ccccc2)CC1` as the compound, how does the pKi [1] read?
**A.** 7.26
